{
  "source": "ChEMBL document CHEMBL1141433",
  "about": "“Tauramamide, a lipopeptide antibiotic produced in culture by Brevibacillus laterosporus isolated from a marine habitat: structure elucidation and synthesis” (2007)",
  "type_in_all_cases": "functional",
  "key": {"Staphylococcus aureus [1]": {"tested_on": "Staphylococcus aureus", "test": "Antimicrobial activity against methicillin-resistant Staphylococcus aureus by Alamar blue assay", "summary_of_the_method": "(§1)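 1:2 serial dilution in liquid culture; compound dissolved in DMSO or EtOH. Bacteria grown in TSB+ (5 g/L NaCl); C. albicans in Sabouraud or TSB+. Alamar Blue redox indicator read by colour: blue/purple means growth inhibited, bright pink means growth.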"}, "Candida albicans [2]": {"tested_on": "Candida albicans", "test": "Antimicrobial activity against Candida albicans by Alamar blue assay", "summary_of_the_method": "as §1"}, "Candida albicans [3]": {"tested_on": "Candida albicans", "test": "Antimicrobial activity against Candida albicans by agar extract inclusion assay", "summary_of_the_method": "(§2)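 Compound dissolved in DMSO or EtOH and mixed into Mueller Hinton agar cooled to 50 °C. Agar serially diluted 1:2 with more cooled agar. Pathogens spotted on the surface at about 2.5 × 10⁵ cells/mL inoculum. Plates incubated overnight at 37 °C and scored for growth inhibition to give the MIC.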"}, "Enterococcus sp.": {"tested_on": "Enterococcus sp.", "test": "Antimicrobial activity against Enterococcus sp. by Alamar blue assay", "summary_of_the_method": "as §1"}, "Staphylococcus aureus [4]": {"tested_on": "Staphylococcus aureus", "test": "Antimicrobial activity against methicillin-resistant Staphylococcus aureus by agar extract inclusion assay", "summary_of_the_method": "as §2"}},
  "note": "The source made the active and inactive calls. The calls are words filed in the database; no cut-off is given here.",
  "data": [
    {"compound": "CC(C)CCCCCC(=O)N[C@H](Cc1ccc(O)cc1)C(=O)N[C@@H](CO)C(=O)N[C@H](CC(C)C)C(=O)N[C@@H](Cc1c[nH]c2ccccc12)C(=O)N[C@@H](CCCNC(=N)N)C(=O)O", "note": "[TAURAMAMIDE]", "values": [
      {"measurement": "Activity", "setting": "Staphylococcus aureus [1]", "value": "inactive"},
      {"measurement": "Activity", "setting": "Candida albicans [2]", "value": "inactive"},
      {"measurement": "MIC", "setting": "Candida albicans [3]", "value": 50, "unit": "µg/mL"},
      {"measurement": "MIC", "setting": "Enterococcus sp.", "value": 0.1, "unit": "µg/mL"},
      {"measurement": "MIC", "setting": "Staphylococcus aureus [4]", "value": 200, "unit": "µg/mL"}
    ]},
    {"compound": "CCOC(=O)[C@H](CCCNC(=N)N)NC(=O)[C@H](Cc1c[nH]c2ccccc12)NC(=O)[C@@H](CC(C)C)NC(=O)[C@H](CO)NC(=O)[C@@H](Cc1ccc(O)cc1)NC(=O)CCCCCC(C)C", "note": "[TAURAMAMIDE ETHYL ESTER]", "values": [
      {"measurement": "MIC", "setting": "Staphylococcus aureus [1]", "value": 25, "unit": "µg/mL"},
      {"measurement": "MIC", "setting": "Candida albicans [2]", "value": 200, "unit": "µg/mL"},
      {"measurement": "MIC", "setting": "Candida albicans [3]", "value": 75, "unit": "µg/mL"},
      {"measurement": "MIC", "setting": "Enterococcus sp.", "value": 0.1, "unit": "µg/mL"},
      {"measurement": "MIC", "setting": "Staphylococcus aureus [4]", "value": 9.4, "unit": "µg/mL"}
    ]}
  ]
}
